A selection: hits, their analogues and other compounds. The true share with any hit is near 1.2%.
ARNT-TACC3 inh = disruptors of ARNT/TACC3 protein interaction, primary screen, biochemical, AlphaScreen, single concentration | hit rate 0.66% among 390,000 | Transforming acidic coiled-coil-containing protein 3 (Homo sapiens), Q9Y6A5 | AID 623870, 2012 | inhibition, % at 9.99 µM | AlphaScreen His-ARNT PAS-B/GST-TACC3 binding, luminescence; TACC3 fragment carries E629A point mutation;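 active means mean inhibition of replicates at least 50% and at least half of replicates each reaching 50%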
CaV13 FRET inh = Primary screen for inhibitors of IQ motif and Ca2+-dependent inactivation inhibitor domain binding in CACNA1D, Förster resonance energy transfer in living cells, … | HEK cells, CFP/YFP FRET ICDI-IQ, plate reader, 10 min; percent FRET-ratio fall versus neutral wells | inhibition, % at 12.3 µM | hit rate 0.098% among 340,000;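 active means mean replicate inhibition of at least 30% and at least 1% of replicates passing that level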
CAL PDZ FP-1 = CAL PDZ peptide-binding inhibitors, primary screen, biochemical, fluorescence polarization, Cer-tagged CAL PDZ, HTS. purified CAL PDZ, TMR-peptide fluorescence polarization, 1 h. hit rate 0.02% among 330,000. Golgi-associated PDZ and coiled-coil motif-containing protein (Homo sapiens), Q9HD26. inhibition, % at 20 µM;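 active means highest replicate inhibition of at least 40%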
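System: purified tagged CAL PDZ domain construct (CerCALP). Schedule: 1 h incubation at room temperature before polarization reading. Medium: 25 mM sodium phosphate pH 7.4, 150 mM NaCl, TCEP, IgG, Thesit. Read-out: percent inhibition from loss of millipolarization. Measured by: FP readout, S and P plane fluorescence. Probe or stimulus: fluorescent TMR peptide probe.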
CAL PDZ FP-2 = untagged CAL PDZ binding inhibitors, primary screen, biochemical, fluorescence polarization, HTS. Golgi-associated PDZ and coiled-coil motif-containing protein (Homo sapiens), Q9HD26. purified CAL PDZ, TMR-peptide fluorescence polarization, 1 h. inhibition, % at 24.9 µM. hit rate 0.92% among 300,000;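 active means mean inhibition of at least 30% with at least half of replicates also reaching 30%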
Numbers stand for hits; - = inactive; . = not tested or not shown; + = active, no number.

SMILES | ARNT-TACC3 inh | CaV13 FRET inh | CAL PDZ FP-1 | CAL PDZ FP-2
CCOc1ccccc1/C=N/NC(=O)CSc1n[nH]c(=O)[nH]c1=O | - | - | - | .
Clc1cccc(CN2CCN(Cc3nc(CCc4ccccc4)no3)CC2)c1 | - | + | - | -
N#Cc1ccc(OCC(=O)NCCCn2ccnc2)cc1 | 69 | - | - | -
O=C(c1cc(-c2ccccc2)on1)N1CCCC1 | - | . | - | -
COc1cccc(-n2c(CCn3nc(C)c([N+](=O)[O-])c3C)n[nH]c2=S)c1 | - | - | - | -
CN(C)CCCNC(=O)C[C@@H]1CC[C@@H]2[C@H](COC[C@@H](O)CN2S(=O)(=O)c2ccc(Cl)cc2)O1 | - | . | . | .
Cc1noc(C)c1S(=O)(=O)N(CC(=O)N1CCCCCC1)c1ccc(C(C)C)cc1 | - | 50.5 | - | -
Cc1nc(SCC(=O)N2CCN(C(=O)c3cccs3)CC2)c2c(C)c(C)sc2n1 | - | - | - | -
Cn1c(SCC(=O)c2ccccc2)nnc1-c1ccc(O)cc1 | - | - | - | -
C/C=C/c1ccc([C@H]2[C@@H](CO)N(C(=O)Cc3cccnc3)[C@H]2CNC(C)=O)cc1 | - | . | . | .
COc1ccc(C)cc1S(=O)(=O)N1CCCC(C(=O)NC2CC2)C1 (stereo not drawn) | - | - | - | 36
O=C(COC(=O)c1cccc(OC(F)F)c1)NC1CCCC1 | - | - | . | 42.3
COc1ccc(N2CCN(C(=O)CN3C(=O)NC4(CCCCCC4)C3=O)CC2)cc1 | - | - | - | 59
CN(C)CC(=O)Nc1ccc2c(c1)[C@@H]1C[C@H](CC(=O)N3CCOCC3)O[C@H](CO)[C@@H]1O2 | - | . | . | .
O=C(Nc1ccccc1)N1CCCCN2[C@H](CO)[C@@H](c3ccc(C#CC4CC4)cc3)[C@@H]2C1 | + | . | . | .
Cc1ccc(C(C(=O)NC(C)(C)C)N(CC2CCCO2)C(=O)CCC(=O)Nc2ccccn2)cc1 (stereo not drawn) | - | - | - | 84.5
Cc1ccc(NC(=O)C(NCc2ccccn2)c2ccccc2)cc1 (stereo not drawn) | - | - | - | -
O=C(N/N=C/c1c(O)n(Cc2ccco2)c(=O)[nH]c1=O)c1ccccc1 | 62.5 | - | - | .
COc1ccccc1OCCC(=O)OCC(=O)Nc1ccc(Br)cc1F | - | - | - | 54
Cc1ccc(CSc2nnc(-c3ccncc3)n2C)cc1 | - | - | - | -
O=C(Nc1nnc(-c2ccco2)o1)c1ccc(S(=O)(=O)N2CCCC2)cc1 | - | - | - | -
O=C(O)CN(CC(=O)O)CC(=O)O | 65 | - | - | -
CC(=O)c1cccc(CN2CCN(CCc3ccccc3)C(CCO)C2)c1 (stereo not drawn) | - | - | - | 63
CCOC(=O)c1c[nH]c2ccc3ccccc3c2c1=O | - | - | - | 53.6
CC(CC(=O)O)CC(=O)Nc1nncs1 (stereo not drawn) | - | - | - | 53.0
SMILES | ARNT-TACC3 inh | CaV13 FRET inh | CAL PDZ FP-1 | CAL PDZ FP-2
C[C@@H]1CCCCO[C@@H](CN(C)C(=O)CCCN(C)C)[C@H](C)CN([C@@H](C)CO)C(=O)c2cc(NC(=O)CCC(F)(F)F)ccc2O1 | - | . | . | .
CCc1nn(CC(=O)N(C)C2CCCCC2)c(=O)c2cc3cc(C)ccc3n12 | - | - | - | 104
CO[C@H]1CN(C)C(=O)c2ccc(NS(C)(=O)=O)cc2OC[C@@H](C)N(C)C[C@@H]1C | - | . | . | .
Cn1c(SCc2ccccc2)nnc1-c1ccc(O)cc1 | + | - | - | -
O=C(NCCN1CCCCC1)[C@@H]1[C@@H](CO)[C@@H]2Cn3c(cccc3=O)[C@H]1N2C(=O)C1CC1 | - | . | . | .
CC(=O)c1c(O)cc(C)n(Nc2nc(C)cc(C)n2)c1=O | 72.5 | - | - | -
CCCn1nc(NS(=O)(=O)c2ccccc2)c2cc3ccccc3nc21 | - | - | - | 58
CCc1ccc2c(c1)NC(=O)C2(C)Cc1ccc(F)cc1 (stereo not drawn) | . | - | . | .
COc1ccc(C)cc1NC(=O)Nc1ccc(Br)cn1 | - | - | - | 46.4
Cc1cc(N/N=C/c2ccc(O)cc2)c2cccc(C)c2n1 | - | - | - | -
O=C(O)c1ccc(-c2ccc(OS(=O)(=O)c3ccccc3F)cc2)cc1 | . | - | - | 44.8
O=C(O)Cc1sc(-c2ccccc2)nc1-c1ccc(Cl)cc1 | . | - | . | .
COc1ccc(NC(=O)Nc2ccc3c(c2)[C@@H]2C[C@@H](CC(=O)NCC(F)(F)F)O[C@@H](CO)[C@@H]2O3)cc1 | - | . | . | .
COc1ccc(CC2C(=O)OC(C)(C)OC2=O)cc1 | - | - | - | -
Cc1c(C(=O)NCc2ccc3c(c2)OCCO3)sc(=O)n1Cc1ccccc1F | . | 73 | . | .
Cc1nc(SCC(=O)N2CCN(C(=O)c3ccco3)CC2)c2c(C)c(C)sc2n1 | - | - | . | 30.9
O=C(c1cccc(F)c1)N1C[C@@H]2[C@H](c3ccccc31)[C@H](CO)N2C(=O)C1CCCC1 | - | . | . | .
CCOC(=O)Cn1c2ccccc2c2nc3ccccc3nc21 | - | - | - | 42.3
CC1(C)CC2CC(C)(CN2C(=O)COC(=O)c2ccc(O)cc2O)C1 (stereo not drawn) | - | - | - | .
Cc1ccccc1NC(=O)Cn1nc(C(=O)O)c2ccccc2c1=O | - | - | - | -
CO[C@@H]1CN(C)C(=O)c2ccc(NC(=O)C3CC3)cc2OC[C@H](C)N(C(=O)NC(C)C)C[C@H]1C | - | . | . | .
Cc1noc(C)c1C(=O)OCC(=O)NCCc1ccc(S(N)(=O)=O)cc1 | - | - | - | -
N=C1/C(=C\c2ccc(-c3ccc(C(=O)O)cc3)o2)C(=O)N=C2SC=C(c3ccccc3)N12 | - | - | - | 78
C=C(C)CCOC(=O)C(CC(=O)O)NCc1ccco1 (stereo not drawn) | - | - | - | 49.5
CN(Cc1nc2ccccc2c(=O)[nH]1)C(=O)c1cc2c(s1)CCCCC2 | - | - | - | -
SMILES | ARNT-TACC3 inh | CaV13 FRET inh | CAL PDZ FP-1 | CAL PDZ FP-2
Cn1c(=O)n(C)c2cc(NC(=O)c3ccccc3NS(C)(=O)=O)ccc21 | - | - | - | 80.4
Cc1ccc(OCC(=O)Nc2nc(-c3ccccn3)cs2)c(C)c1 | - | - | - | -
O=c1ccc(-c2ccc(S(=O)(=O)NCC3CCN(Cc4ccccc4F)CC3)s2)n[nH]1 | 50 | - | - | .
COc1ccccc1NC(=O)N1[C@H](CO)[C@H](c2ccccc2)[C@@H]1C#N | - | . | . | .
COc1ccc(OCCSc2nnc(C(C)NC(=O)c3ccccc3F)n2C)cc1 (stereo not drawn) | - | - | - | 106.5
O=C(NCCN1CCNCC1)c1ccccc1O | . | - | . | .
CCNS(=O)(=O)c1ccc(NC(=S)N2CCc3ccccc32)cc1 | 53 | - | - | -
COc1ccc(C(=O)Nc2ccc(S(=O)(=O)Nc3nccc(C)n3)cc2)cc1OC | - | - | - | 50

Screening data deposited in PubChem by Broad Institute.
